Rows were chosen to be rich in hits. Some 2.8% of all compounds tested hit in one or more screens of this group.
EBI2 block: EBI2 (human) antagonism; P32249; EBI2 beta-arrestin recruitment, luminescence, 7a,25-OHC stimulated; inhibition, % at 5 µM; 360,000 compounds, 0.81% hits; AID 651636; in the data active = inhibition above about 38%;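 also: enzyme fragment complementation signal reports receptor beta-arrestin coupling in cells; 0% = agonist plus DMSO wells and 100% = wells without agonist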
Target sequence (P32249 whole entry, looked up, the tested form may be a part): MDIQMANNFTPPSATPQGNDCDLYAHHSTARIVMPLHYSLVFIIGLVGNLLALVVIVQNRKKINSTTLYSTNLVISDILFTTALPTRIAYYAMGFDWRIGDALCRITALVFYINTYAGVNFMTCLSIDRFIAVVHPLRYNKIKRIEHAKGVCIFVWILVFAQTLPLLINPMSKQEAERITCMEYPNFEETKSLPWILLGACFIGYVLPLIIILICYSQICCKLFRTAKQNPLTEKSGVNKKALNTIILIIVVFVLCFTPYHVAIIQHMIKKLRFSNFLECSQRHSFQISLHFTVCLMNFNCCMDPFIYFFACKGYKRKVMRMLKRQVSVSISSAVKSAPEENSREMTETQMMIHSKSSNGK
HTR2A ag: agonists of mouse serotonin 5-HT2A receptor (HTR2A). CHO-K1 mHTR2A beta-arrestin complementation, luminescence; percent of 30 µM serotonin response. 360,000 compounds, 0.66% hits. P35363. activation, % at 7.6 µM;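 active = activation above a run cutoff, the mean activation of all tested compounds plus 3 SD, cut at about 14% in these data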;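 also: 0% = plate median of compound wells and 100% = 30 µM serotonin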
MC4R antag cAMP: human MC4R antagonism in cAMP assay; P32245; AID 540295; 360,000 compounds, 0.48% hits; inhibition, % at 6.5 µM; MC4R-expressing cells, MTII-stimulated cAMP, LANCE TR-FRET;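 active = inhibition above its plate's cutoff, the mean of tested wells on that plate plus 3 SD, cut at about 29% in these data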;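 also: 0% = Melanotan II alone and 100% = Melanotan II plus saturating MCL0020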
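material = U2OS cells stably expressing human melanocortin 4 receptor (MC4R) | also added = Melanotan II challenge | dosing = single nominal compound dose of 6.5 µM | detection = TR-FRET with Eu-cAMP and labeled anti-cAMP, 671 nm | replication = singlicate | timing = compound 30 min, challenge 1 h, detection 1 h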
MC4R barr agon: human MC4R agonism via beta-arrestin; P32245; U2OS MC4R beta-arrestin complementation, luminescence; percent of melanotan II response, DMSO zero; activation, % at 8.9 µM; 360,000 compounds, 0.98% hits;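 active = activation above a per-plate cutoff, the mean activation of sample wells on that plate plus 3 SD, cut at about 8% in these data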
MC4R barr ag: human MC4R beta-arrestin agonism confirmation; shares compounds with MC4R barr agon; U2OS MC4R beta-arrestin recruitment, luminescence; scaled DMSO 0%, Melanotan II 100%; activation, % at 8.9 µM; 2,400 compounds, 31% hits; AID 602192;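 active = mean activation across replicates above the hit cutoff set in the earlier primary screen, cut at about 8% in these data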
MOR DOR agonist: counter-screen for MC4R agonists: agonists of mu-delta opioid heterodimer | activation, % at 9.2 µM | U2OS PathHunter beta-arrestin, beta-gal luminescence; percent of deltorphin B response, DMSO zero | shares compounds with MC4R barr agon | 2,400 compounds, 5.8% hits;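 active = mean activation across replicates exceeds the hit threshold derived in the earlier primary screen, cut at about 18% in these data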;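 also: 100% = deltorphin B at 0.9 µM final and 0% = DMSO alone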
The depositor's hits bear a star; · = no result shown; ! = a repeat was not active.

SMILES | EBI2 block | HTR2A ag | MC4R antag cAMP | MC4R barr agon | MC4R barr ag | MOR DOR agonist
COc1ccc(C(=O)N2CCC2(C)C(=O)NC(C)C)cc1 (stereo not given) | 0 | 5 | -1 | 1 | · | ·
COC(=O)Cc1c(C)c2ccc(OCC(C)=O)c(C)c2oc1=O | -5 | 2 | 18 | 1 | · | ·
COc1ccc(-c2cc(NC(C)=O)c3ncc(-c4ccc(OC)c(OC)c4)n3c2)cc1OC | 3 | 2 | 11 | 15* | 23* | 2
O=C(Cn1nc2ccccc2n1)N/N=C/c1cc([N+](=O)[O-])ccc1O | 27 | -14 | 2 | 0 | · | ·
CCN(CCn1cccn1)C(=O)C1CCC(=O)N(CC2CCCCC2)C1 (stereo not given) | -1 | -4 | 5 | 0 | · | ·
OC(c1ccccc1)(c1nc(-c2cc3ccccc3o2)cs1)C(F)(F)F (stereo not given) | 35 | -9 | 16 | 0 | · | ·
Cc1cc(C)nc(SCC(=O)Nc2ncc(Cc3ccc(Cl)c(Cl)c3)s2)n1 | 9 | -2 | 2 | 21* | 7 | 2
CCCOc1ccc(C(=O)NC2CCSc3ccccc32)cc1 (stereo not given) | -12 | -2 | 8 | 17* | 1 | 6
CCN(C(=O)COC(=O)/C=C/c1ccc2c(c1)OCO2)c1c(N)n(Cc2ccccc2)c(=O)[nH]c1=O | -12 | 5 | 1 | -1 | · | ·
Cc1cccc(NC(=O)C2(C)CC3c4ccccc4C2c2ccccc23)c1 (stereo not given) | -20 | 11 | -2 | 17* | 4 | 8
CNCc1nc2ccccc2[nH]1 | -8 | 1 | 2 | -1 | · | ·
O=C1CN(C(=O)COC(=O)/C=C/c2ccc(OC(F)F)cc2)c2ccccc2N1 | -3 | 2 | -5 | 11* | -1 | 3
O=C(Nc1ccccc1)N1CCC(c2ccccc2)C1 (stereo not given) | 29 | 2 | 2 | 0 | · | ·
CC(C)(C)OC(=O)N[C@@H](Cc1ccccc1)c1nnc(SCC(=O)c2ccc(Cl)cc2)o1 | 31 | 2 | -1 | 35* | 2 | 3
CCC(=O)N1CCCC1(C)C(=O)Nc1cc(OC)ccc1OC (stereo not given) | 0 | 4 | 10 | 2 | · | ·
O=C(C=P(c1ccccc1)(c1ccccc1)c1ccccc1)c1ccccc1-c1ccccc1C(=O)C=P(c1ccccc1)(c1ccccc1)c1ccccc1 | 3 | -2 | -1 | -4 | · | ·
Cc1cc(NCCCO)n2nc(-c3cccs3)cc2n1 | 9 | -4 | -5 | -2 | · | ·
CCOC(=O)c1c(C)[nH]c(C)c1C(=O)CSc1nnc(-c2ccc(OC(F)F)cc2)o1 | 8 | 3 | 2 | 29* | 6 | 9
CCN1CCN(Cc2ccc(NC(=O)c3cc(NC(=O)c4cc5cccc(OC)c5o4)cc(OC)c3)cc2C(F)(F)F)CC1 | -3 | -5 | 0 | 29*! | 37* | 7
Cc1cccc(NC(=O)C2(c3ccccc3)CCOCC2)c1 | 1 | -3 | -1 | -1 | · | ·
CCCCn1c(=O)c(CCC(=O)OCC(=O)Nc2ccc(F)c(Cl)c2)nc2ccccc21 | -5 | 3 | 9 | 10* | 6 | 4
CN(Cc1ccccc1)C(=O)c1ccc(NC(=O)Cc2ccc(NC(=O)C3CCCN(C(=O)c4ccccc4)C3)cc2)cc1 (stereo not given) | -17 | 2 | 3 | 2 | · | ·
Cc1ccc(NC(=O)OCc2cc(-c3ccccc3)on2)cc1 | -8 | 4 | -5 | 11* | 1 | 6
S=C1Nc2ccccc2Sc2ccc(Cl)cc21 | 3 | 0 | -9 | 23* | 10* | 7
O=C(Nc1ccccc1Oc1ccccc1)c1cc([N+](=O)[O-])ccc1Cl | -2 | 8 | 12 | 14* | -1 | 6
COc1cc(-c2cc(NC(C)=O)c3ncc(-c4cc(OC)c(OC)c(OC)c4)n3c2)cc(OC)c1OC | -5 | 3 | -33 | 9.6* | 9.3* | 2
COc1cc(SC)ccc1C(=O)Nc1ccccc1C#N | 0 | 3 | -2 | 12* | 7 | 4
CC1(C(=O)NS(=O)(=O)c2cccs2)CCN1C(=O)CC1CCCC1 (stereo not given) | -1 | 5 | 2 | 0 | · | ·
Cc1ccccc1-c1cc(C(=O)NCc2cccc(C(F)(F)F)c2)n(CC2CC(c3cccnc3)=NO2)n1 (stereo not given) | 4 | -9 | 5 | 0 | · | ·

From PubChem
